Assays:
MCF7 = test: Cytotoxicity against human MCF7 cells assessed as growth inhibition after 24 to 48 hrs by CCK8 assay; type: functional, cell-based
Procedure, shortened: (§1)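 CCK8 proliferation assay: 1-5 × 10³ cells per well grew for 12 h, then were exposed to increasing compound concentrations in 10% FBS for 24 or 48 h. CCK8 dye was added for 1-2 h and plates were read on a multilabel counter. Percent inhibition or IC₅₀ was calculated against DMSO-treated control wells.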

A549 [1] = test: Cytotoxicity against human A549 cells assessed as growth inhibition after 24 to 48 hrs by CCK8 assay; type: functional, cell-based; procedure, shortened: as §1
[2] = molecular target: Cyclin-dependent kinase 2 (Homo sapiens, UniProt P24941); test: Inhibition of human N-terminal hexahistidine-tagged CDK2 expressed in baculovirus infected Sf21 cells using histone H1 as substrate after 10 mins in presence of [gamma-32P]-ATP
[3] = Cytotoxicity against human H460 cells assessed as growth inhibition after 24 to 48 hrs by CCK8 assay; type: functional, cell-based; settings: NCI-H460; procedure, shortened: as §1
A549 [4] = test: Cell cycle arrest in human A549 cells assessed as accumulation at G0/G1 phase at 2 uM after 36 hrs by propidium iodide staining-based FACS flow cytometric analysis (reference value: 57.07%); type: functional
A549 [5] = test: Cell cycle arrest in human A549 cells assessed as accumulation at G2/M phase at 0.5 uM after 36 hrs by propidium iodide staining-based FACS flow cytometric analysis (reference value: 2.09%); type: functional
A549 [6] = test: Cell cycle arrest in human A549 cells assessed as accumulation at G0/G1 phase at 0.5 uM after 36 hrs by propidium iodide staining-based FACS flow cytometric analysis (reference value: 57.07%); type: functional
A549 [7] = test: Cell cycle arrest in human A549 cells assessed as accumulation at G0/G1 phase at 1 uM after 36 hrs by propidium iodide staining-based FACS flow cytometric analysis (reference value: 57.07%); type: functional
A549 [8] = test: Cell cycle arrest in human A549 cells assessed as accumulation at G0/G1 phase after 36 hrs by propidium iodide staining-based FACS flow cytometric analysis; type: functional
[9] = molecular target: Cyclin-dependent kinase 7 (Homo sapiens, UniProt P50613); test: Inhibition of CDK7 (unknown origin) using histone H1 as substrate after 10 mins in presence of [gamma-32P]-ATP
Procedure, shortened: (§2)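 Radiometric kinase reaction in 50 mM Tris-HCl with ATP plus γ-³²P ATP, 10 mM MgCl₂, 5 mM DTT and histone H1 substrate. It ran 10 min with inhibitor and was stopped with 30% phosphoric acid. Mixtures were spotted on P81 paper and washed five times with 10 mM Tris-HCl (pH 8.0)/0.1 M NaCl. Spot radioactivity was imaged, and IC₅₀ was the concentration giving 50% inhibition.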

A549 [10] = test: Cell cycle arrest in human A549 cells assessed as accumulation at subG0 phase at 1 uM after 36 hrs by propidium iodide staining-based FACS flow cytometric analysis relative to control; type: functional
[11] = molecular target: Cyclin-dependent kinase 4 (Homo sapiens, UniProt P11802); test: Inhibition of CDK4 (unknown origin) using histone H1 as substrate after 10 mins in presence of [gamma-32P]-ATP; procedure, shortened: as §2
A549 [12] = test: Cell cycle arrest in human A549 cells assessed as accumulation at S phase at 1 uM after 36 hrs by propidium iodide staining-based FACS flow cytometric analysis (reference value: 40.84%); type: functional
A549 [13] = test: Cell cycle arrest in human A549 cells assessed as accumulation at G2/M phase at 2 uM after 36 hrs by propidium iodide staining-based FACS flow cytometric analysis (reference value: 2.09%); type: functional
A549 [14] = test: Cell cycle arrest in human A549 cells assessed as accumulation at subG0 phase at 0.5 uM after 36 hrs by propidium iodide staining-based FACS flow cytometric analysis relative to control; type: functional
[15] = molecular target: Cyclin-dependent kinase 5 (Homo sapiens, UniProt Q00535); test: Inhibition of CDK5 (unknown origin) using histone H1 as substrate after 10 mins in presence of [gamma-32P]-ATP; procedure, shortened: as §2
[16] = molecular target: Vascular endothelial growth factor receptor 2 (Homo sapiens, UniProt P35968); test: Inhibition of human VEGFR2 tyrosine kinase domain (Asp807 to Val1356) using poly-(Glu4-Tyr) as substrate incubated for 15 mins prior to ATP addition measured after 40 mins by DELFIA
A549 [17] = test: Cell cycle arrest in human A549 cells assessed as accumulation at S phase at 2 uM after 36 hrs by propidium iodide staining-based FACS flow cytometric analysis (reference value: 40.84%); type: functional
[18] = molecular target: Cyclin-dependent kinase 1 (Homo sapiens, UniProt P06493); test: Inhibition of CDK1 (unknown origin) using histone H1 as substrate after 10 mins in presence of [gamma-32P]-ATP; procedure, shortened: as §2
[19] = molecular target: Cyclin-dependent kinase 6 (Homo sapiens, UniProt Q00534); test: Inhibition of CDK6 (unknown origin) using histone H1 as substrate after 10 mins in presence of [gamma-32P]-ATP; procedure, shortened: as §2
A549 [20] = test: Cell cycle arrest in human A549 cells assessed as accumulation at subG0 phase at 2 uM after 36 hrs by propidium iodide staining-based FACS flow cytometric analysis relative to control; type: functional
A549 [21] = test: Cell cycle arrest in human A549 cells assessed as accumulation at S phase at 0.5 uM after 36 hrs by propidium iodide staining-based FACS flow cytometric analysis (reference value: 40.84%); type: functional
[22] = molecular target: Epidermal growth factor receptor (Homo sapiens, UniProt P00533); test: Inhibition of human C-terminal EGFR tyrosine kinase domain
A549 [23] = test: Cell cycle arrest in human A549 cells assessed as accumulation at G2/M phase at 1 uM after 36 hrs by propidium iodide staining-based FACS flow cytometric analysis (reference value: 2.09%); type: functional

Chain of Cyclin-dependent kinase 1 (P06493 whole entry): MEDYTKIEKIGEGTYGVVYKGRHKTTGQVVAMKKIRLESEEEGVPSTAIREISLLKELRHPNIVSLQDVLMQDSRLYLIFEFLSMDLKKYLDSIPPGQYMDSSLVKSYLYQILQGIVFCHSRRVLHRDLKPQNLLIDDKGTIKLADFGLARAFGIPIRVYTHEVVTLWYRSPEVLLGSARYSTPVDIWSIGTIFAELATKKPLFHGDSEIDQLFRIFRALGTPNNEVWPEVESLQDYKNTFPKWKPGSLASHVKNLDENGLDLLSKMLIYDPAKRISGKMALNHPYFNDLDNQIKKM
Chain of Epidermal growth factor receptor (P00533 whole entry, the tested form may be a part): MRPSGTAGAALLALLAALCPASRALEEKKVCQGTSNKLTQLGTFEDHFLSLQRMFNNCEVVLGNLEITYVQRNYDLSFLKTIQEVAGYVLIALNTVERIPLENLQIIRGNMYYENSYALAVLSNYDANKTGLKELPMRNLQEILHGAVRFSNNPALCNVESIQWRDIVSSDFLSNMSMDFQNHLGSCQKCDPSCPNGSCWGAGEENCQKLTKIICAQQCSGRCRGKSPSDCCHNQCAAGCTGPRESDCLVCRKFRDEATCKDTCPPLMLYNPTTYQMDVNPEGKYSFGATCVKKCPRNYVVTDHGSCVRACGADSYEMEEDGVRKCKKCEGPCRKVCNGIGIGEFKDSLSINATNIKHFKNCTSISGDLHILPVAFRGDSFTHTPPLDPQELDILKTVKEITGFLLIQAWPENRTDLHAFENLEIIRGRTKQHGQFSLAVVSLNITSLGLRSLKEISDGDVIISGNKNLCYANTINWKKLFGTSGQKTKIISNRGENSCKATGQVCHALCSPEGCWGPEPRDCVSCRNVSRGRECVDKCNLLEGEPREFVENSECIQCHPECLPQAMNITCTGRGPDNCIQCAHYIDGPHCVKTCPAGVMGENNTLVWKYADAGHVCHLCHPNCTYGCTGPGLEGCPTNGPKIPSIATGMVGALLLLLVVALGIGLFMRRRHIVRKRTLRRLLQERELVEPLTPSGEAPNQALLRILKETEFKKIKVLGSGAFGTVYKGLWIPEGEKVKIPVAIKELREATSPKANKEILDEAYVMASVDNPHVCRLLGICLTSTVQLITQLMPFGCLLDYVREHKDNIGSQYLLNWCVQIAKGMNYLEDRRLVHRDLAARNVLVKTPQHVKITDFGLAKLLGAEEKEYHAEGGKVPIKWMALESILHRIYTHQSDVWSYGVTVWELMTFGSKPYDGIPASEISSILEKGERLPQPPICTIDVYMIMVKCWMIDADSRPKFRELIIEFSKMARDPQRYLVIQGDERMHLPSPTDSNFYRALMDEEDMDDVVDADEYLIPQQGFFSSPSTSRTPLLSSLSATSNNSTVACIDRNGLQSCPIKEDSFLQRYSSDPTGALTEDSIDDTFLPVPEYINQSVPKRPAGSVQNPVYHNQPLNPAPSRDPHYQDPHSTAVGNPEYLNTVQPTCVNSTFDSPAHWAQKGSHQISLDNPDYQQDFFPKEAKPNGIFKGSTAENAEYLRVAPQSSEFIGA
Chain of Cyclin-dependent kinase 6 (Q00534 whole entry): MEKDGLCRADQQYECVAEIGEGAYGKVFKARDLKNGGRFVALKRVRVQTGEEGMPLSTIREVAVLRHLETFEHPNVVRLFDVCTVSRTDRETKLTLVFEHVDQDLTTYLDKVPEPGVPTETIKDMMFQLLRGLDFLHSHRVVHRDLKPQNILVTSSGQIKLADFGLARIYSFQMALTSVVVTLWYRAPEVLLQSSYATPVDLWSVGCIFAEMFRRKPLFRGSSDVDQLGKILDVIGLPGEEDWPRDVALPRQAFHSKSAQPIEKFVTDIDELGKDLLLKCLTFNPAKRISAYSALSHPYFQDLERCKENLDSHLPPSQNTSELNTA
Chain of Cyclin-dependent kinase 7 (P50613 whole entry): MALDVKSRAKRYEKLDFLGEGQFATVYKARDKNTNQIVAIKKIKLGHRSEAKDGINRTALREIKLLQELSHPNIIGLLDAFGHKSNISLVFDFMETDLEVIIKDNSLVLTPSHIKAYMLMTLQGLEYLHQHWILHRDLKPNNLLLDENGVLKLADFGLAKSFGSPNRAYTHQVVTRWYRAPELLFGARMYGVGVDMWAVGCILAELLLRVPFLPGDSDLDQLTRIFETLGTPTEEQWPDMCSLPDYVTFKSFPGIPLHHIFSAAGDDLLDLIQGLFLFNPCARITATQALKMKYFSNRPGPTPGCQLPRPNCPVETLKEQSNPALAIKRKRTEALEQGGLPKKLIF
Chain of Vascular endothelial growth factor receptor 2 (P35968 whole entry, the tested form may be a part): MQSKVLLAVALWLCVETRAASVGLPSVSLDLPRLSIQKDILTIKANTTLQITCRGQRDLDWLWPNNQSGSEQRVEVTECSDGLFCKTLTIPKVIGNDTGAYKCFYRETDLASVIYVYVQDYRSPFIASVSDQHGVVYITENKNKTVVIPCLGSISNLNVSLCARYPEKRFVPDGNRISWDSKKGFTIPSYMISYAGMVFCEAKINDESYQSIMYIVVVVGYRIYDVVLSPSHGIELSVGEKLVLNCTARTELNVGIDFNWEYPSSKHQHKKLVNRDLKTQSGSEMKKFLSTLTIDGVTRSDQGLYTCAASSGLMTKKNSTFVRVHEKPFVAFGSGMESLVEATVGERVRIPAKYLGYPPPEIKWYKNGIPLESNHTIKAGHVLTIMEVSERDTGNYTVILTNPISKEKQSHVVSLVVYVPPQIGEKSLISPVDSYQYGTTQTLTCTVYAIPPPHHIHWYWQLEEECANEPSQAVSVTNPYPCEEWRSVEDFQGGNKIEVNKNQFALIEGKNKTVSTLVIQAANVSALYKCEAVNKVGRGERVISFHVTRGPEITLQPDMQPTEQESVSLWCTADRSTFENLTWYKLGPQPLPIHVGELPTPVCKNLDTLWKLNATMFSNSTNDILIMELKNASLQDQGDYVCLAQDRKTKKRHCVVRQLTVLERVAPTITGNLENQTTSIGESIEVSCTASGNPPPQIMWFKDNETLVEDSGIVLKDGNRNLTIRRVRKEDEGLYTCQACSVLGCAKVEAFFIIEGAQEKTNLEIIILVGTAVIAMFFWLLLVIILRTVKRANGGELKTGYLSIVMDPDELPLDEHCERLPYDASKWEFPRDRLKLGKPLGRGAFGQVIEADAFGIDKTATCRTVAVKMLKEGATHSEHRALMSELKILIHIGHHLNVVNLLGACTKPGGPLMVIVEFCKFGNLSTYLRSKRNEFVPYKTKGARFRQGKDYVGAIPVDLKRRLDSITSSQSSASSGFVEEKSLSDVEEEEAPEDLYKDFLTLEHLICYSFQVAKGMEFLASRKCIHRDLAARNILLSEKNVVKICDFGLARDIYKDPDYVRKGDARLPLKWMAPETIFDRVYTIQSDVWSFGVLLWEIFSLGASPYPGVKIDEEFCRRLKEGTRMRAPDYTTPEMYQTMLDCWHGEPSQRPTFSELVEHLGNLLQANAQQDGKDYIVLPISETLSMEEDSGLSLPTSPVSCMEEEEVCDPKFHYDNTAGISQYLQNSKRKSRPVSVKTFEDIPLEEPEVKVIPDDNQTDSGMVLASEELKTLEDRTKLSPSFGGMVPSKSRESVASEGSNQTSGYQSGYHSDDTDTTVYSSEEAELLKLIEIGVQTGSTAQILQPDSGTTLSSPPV
Chain of Cyclin-dependent kinase 5 (Q00535 whole entry, the tested form may be a part): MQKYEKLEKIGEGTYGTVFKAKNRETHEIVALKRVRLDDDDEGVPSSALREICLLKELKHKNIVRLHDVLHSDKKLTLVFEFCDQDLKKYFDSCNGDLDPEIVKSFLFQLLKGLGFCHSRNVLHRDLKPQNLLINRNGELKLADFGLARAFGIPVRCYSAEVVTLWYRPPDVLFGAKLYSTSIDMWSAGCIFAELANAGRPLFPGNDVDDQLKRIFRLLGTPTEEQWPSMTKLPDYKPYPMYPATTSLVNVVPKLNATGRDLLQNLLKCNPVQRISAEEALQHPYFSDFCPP
Chain of Cyclin-dependent kinase 4 (P11802 whole entry): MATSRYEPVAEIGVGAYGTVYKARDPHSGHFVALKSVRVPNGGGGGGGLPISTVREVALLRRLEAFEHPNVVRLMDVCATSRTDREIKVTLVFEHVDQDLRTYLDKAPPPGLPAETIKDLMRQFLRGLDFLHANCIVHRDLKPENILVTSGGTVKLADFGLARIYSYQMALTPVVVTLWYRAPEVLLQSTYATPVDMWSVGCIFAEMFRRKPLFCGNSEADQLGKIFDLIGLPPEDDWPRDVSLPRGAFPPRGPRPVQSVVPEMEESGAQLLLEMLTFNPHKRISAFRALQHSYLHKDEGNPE

Compound	IC50 (MCF7)	IC50 (A549 [1])	IC50 [2]	IC50 [3]	other results
COc1ccc(-c2nn(-c3ccccc3)cc2C(=O)NC(=S)Nc2ccc(C)cc2)cc1	4630 nM	1250 nM	29 nM	2880 nM	–
O=C(NC(=S)Nc1ccc(F)cc1)c1cn(-c2ccccc2)nc1-c1ccccc1	6820 nM	3500 nM	75 nM	4210 nM	–
COc1ccc(NC(=S)NC(=O)c2cn(-c3ccccc3)nc2-c2ccc(OC)cc2)cc1	4210 nM	750 nM	25 nM	2570 nM	Activity (A549 [4]): 64%; Activity (A549 [5]): 8.04%; Activity (A549 [6]): 59.49%; Activity (A549 [7]): 62.53%; Activity (A549 [8]): Dose-dependent effect; IC50 [9]: 1420 nM; Activity (A549 [10]): 0%; IC50 [11]: 35 nM; Activity (A549 [12]): 34.48%; Activity (A549 [13]): 7.52%; Activity (A549 [14]): 0%; IC50 [15]: 1090 nM; IC50 [16]: > 5000 nM; Activity (A549 [17]): 28.48%; IC50 [18]: 522 nM; IC50 [19]: 29 nM; Activity (A549 [20]): 0%; Activity (A549 [21]): 32.47%; IC50 [22]: > 5000 nM; Activity (A549 [23]): 2.99%
COc1ccc(-c2nn(-c3ccccc3)cc2C(=O)NC(=S)Nc2ccc(F)cc2)cc1	4990 nM	1430 nM	32 nM	3050 nM	–
COc1ccc(NC(=S)NC(=O)c2cn(-c3ccccc3)nc2-c2ccc(F)cc2)cc1	4890 nM	1980 nM	36 nM	2860 nM	IC50 [9]: 1640 nM; IC50 [11]: 39 nM; IC50 [15]: 1180 nM; IC50 [16]: > 5000 nM; IC50 [18]: 569 nM; IC50 [19]: 33 nM; IC50 [22]: > 5000 nM
COc1ccc(NC(=S)NC(=O)c2cn(-c3ccccc3)nc2-c2ccc(Cl)cc2)cc1	5240 nM	2270 nM	37 nM	3010 nM	IC50 [9]: 1650 nM; IC50 [11]: 40 nM; IC50 [15]: 1360 nM; IC50 [16]: > 5000 nM; IC50 [18]: 571 nM; IC50 [19]: 42 nM; IC50 [22]: > 5000 nM
Cc1ccc(NC(=S)NC(=O)c2cn(-c3ccccc3)nc2-c2ccc(Cl)cc2)cc1	5980 nM	2690 nM	42 nM	3120 nM	–
Cc1ccc(-c2nn(-c3ccccc3)cc2C(=O)NC(=S)Nc2ccc(F)cc2)cc1	6420 nM	3420 nM	41 nM	3980 nM	–
O=C(NC(=S)Nc1ccc(Cl)cc1)c1cn(-c2ccccc2)nc1-c1ccc(Cl)cc1	5360 nM	3150 nM	58 nM	3260 nM	–
COc1ccc(NC(=S)NC(=O)c2cn(-c3ccccc3)nc2-c2ccc(C)cc2)cc1	5120 nM	2390 nM	47 nM	3240 nM	IC50 [9]: 1790 nM; IC50 [11]: 40 nM; IC50 [15]: 1420 nM; IC50 [16]: > 5000 nM; IC50 [18]: 584 nM; IC50 [19]: 43 nM; IC50 [22]: > 5000 nM
O=C(NC(=S)Nc1ccc(F)cc1)c1cn(-c2ccccc2)nc1-c1ccc(Cl)cc1	5990 nM	3980 nM	59 nM	3640 nM	–
Cc1ccc(NC(=S)NC(=O)c2cn(-c3ccccc3)nc2-c2ccc(F)cc2)cc1	5440 nM	2080 nM	43 nM	2980 nM	–
Cc1ccc(-c2nn(-c3ccccc3)cc2C(=O)NC(=S)Nc2ccc(Cl)cc2)cc1	6210 nM	3170 nM	63 nM	3650 nM	–
Cn1cnc2c(NCc3ccccc3)nc(NCCO)nc21 [OLOMOUCINE]	142000 nM	130000 nM	–	132000 nM	–
O=C(NC(=S)Nc1ccc(F)cc1)c1cn(-c2ccccc2)nc1-c1ccc(F)cc1	5610 nM	3540 nM	49 nM	3240 nM	–
COc1ccc(-c2nn(-c3ccccc3)cc2C(=O)NC(=S)Nc2ccc(Cl)cc2)cc1	4760 nM	1310 nM	30 nM	3010 nM	–
O=C(NC(=S)Nc1ccc(Cl)cc1)c1cn(-c2ccccc2)nc1-c1ccc(F)cc1	5470 nM	2990 nM	44 nM	3090 nM	–
COc1ccc(NC(=S)NC(=O)c2cn(-c3ccccc3)nc2-c2ccccc2)cc1	5460 nM	2500 nM	56 nM	3540 nM	IC50 [9]: 1880 nM; IC50 [11]: 42 nM; IC50 [15]: 1500 nM; IC50 [16]: > 5000 nM; IC50 [18]: 610 nM; IC50 [19]: 50 nM; IC50 [22]: > 5000 nM
Cc1ccc(NC(=S)NC(=O)c2cn(-c3ccccc3)nc2-c2ccc(C)cc2)cc1	5660 nM	2830 nM	52 nM	3760 nM	–
O=C(NC(=S)Nc1ccc(Cl)cc1)c1cn(-c2ccccc2)nc1-c1ccccc1	6230 nM	3200 nM	71 nM	4020 nM	–
Cc1ccc(NC(=S)NC(=O)c2cn(-c3ccccc3)nc2-c2ccccc2)cc1	5900 nM	2800 nM	69 nM	3960 nM	–
